Measurements reported in paper PMC3947009 (ACS Chemical Biology, 2013).
Values joined by “and” are separate entries in the source; they are usually repeats but may differ in a detail not shown here. Equal values may be shown once.

Target: GluA2 LBD (S1S2J, rat GluA2-flop subunit, N754S) (Rattus norvegicus, UniProt P19491, DEL528-650/N775S/S652T/V651G)
Type: biochemical
How it was run: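 Trypsin-detagged LBD (residues N392-K506/P632-S775, GT linker) from E. coli Origami B(DE3), purified by ion exchange and sizing. Protein 0.017–0.1 mM in 10 mM glutamate, 25 mM NaCl, 25 mM Tris-Cl pH 7, with modulator from DMSO (1 µL per 30 µL); kept at 4 °C; synchrotron SAXS. Dimer fraction fit with monomer/dimer form factors (1FTJ); EC50 from dimerization curves; constants from simultaneous one- or two-site equilibrium fits.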

Compound | EC50 | Kd | fold lower EC50 for dimerization than HFMZ (CYTZ vs HFMZ) | fold lower EC50 for dimerization than TCMZ (CYTZ vs TCMZ)
NS(=O)(=O)c1cc2c(cc1C(F)(F)F)NCNS2(=O)=O [HFMZ, hydroflumethiazide] | 2000 to 5000 µM | ~5 µM |  | 
NS(=O)(=O)c1cc2c(cc1Cl)NC(C1CC3C=CC1C3)NS2(=O)=O (centres unmarked) [CYTZ, cyclothiazide] | 100 to 200 µM | ~5 µM | 20 × | 10 ×
NS(=O)(=O)c1cc2c(cc1Cl)NC(C(Cl)Cl)NS2(=O)=O (centres unmarked) [TCMZ, trichlormethiazide] | 1000 to 2000 µM | 46.8 µM and ~50 µM |  | 
